ERa SRC1 inh = ERα–SRC-1 coactivator interaction inhibitors, primary screen, biochemical, TR-FRET, ERα LBD, estradiol-bound; Estrogen receptor (Homo sapiens), P03372; TR-FRET ER-alpha LBD / SRC-1 peptide; inhibition, % at 25.6 µM; 1.7% of 86,000 active; in the data active = inhibition above about 50%
Smad3 inh = Smad3/FoxH1 peptide binding inhibitors, primary screen, biochemical, TR-FRET; Mothers against decapentaplegic homolog 3 (Homo sapiens), P84022; TR-FRET Smad3/Dy647-FoxH1 peptide binding, europium anti-His; inhibition, % at 25 µM; 0.29% of 88,000 active; AID 630, 2007;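 active = compounds that reduce the energy-transfer binding signal between the protein and its labelled peptide by more than half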
Target sequence (P84022 whole entry, looked up): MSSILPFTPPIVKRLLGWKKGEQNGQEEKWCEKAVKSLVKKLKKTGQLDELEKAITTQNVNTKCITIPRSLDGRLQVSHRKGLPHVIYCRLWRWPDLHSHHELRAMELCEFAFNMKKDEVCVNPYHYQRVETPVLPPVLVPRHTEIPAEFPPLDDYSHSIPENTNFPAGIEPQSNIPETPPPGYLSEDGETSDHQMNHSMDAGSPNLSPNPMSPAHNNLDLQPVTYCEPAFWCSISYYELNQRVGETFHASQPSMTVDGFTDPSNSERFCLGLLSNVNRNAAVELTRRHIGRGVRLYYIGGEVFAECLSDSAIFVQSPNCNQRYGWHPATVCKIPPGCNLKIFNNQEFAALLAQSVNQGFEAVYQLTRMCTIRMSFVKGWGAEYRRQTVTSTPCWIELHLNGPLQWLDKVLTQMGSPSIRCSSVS
HIV Rev-RRE inh = HIV-1 Rev-RRE binding inhibitors, primary screen, biochemical, FRET, protein-RNA interaction. P05866. Rev peptide-RRE RNA binding. inhibition, % at 8 µM. 0.79% of 97,000 active. AID 704, 2007;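 active = inhibition above the screen-wide mean plus 3 SD, cut at about 35% in these data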
Target sequence (P05866 whole entry, looked up): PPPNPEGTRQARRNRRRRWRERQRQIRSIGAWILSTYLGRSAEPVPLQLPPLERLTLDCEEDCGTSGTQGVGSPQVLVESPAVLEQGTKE
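assay system = Cy5-tagged RRE RNA duplex with fluorescein-tagged Rev peptide | incubation = 5 + 15 min at 25 °C | also added = labelled Rev peptide | measure = % inhibition of FRET ratio versus controls | benchmarks = DMSO wells as 0% and neomycin B wells as 100% inhibition | measured by = FRET fluorescence readout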
FAK blocker = FAK kinase inhibitors, primary screen, biochemical; Focal adhesion kinase 1 (Homo sapiens), Q05397; biochemical FAK kinase activity assay; inhibition, %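 (tested at 7 µM)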; 0.84% of 97,000 active; AID 727, 2007
ERb SRC1 inh = inhibitors of ERβ-SRC1 coactivator interaction, primary screen, biochemical, TR-FRET, ERβ LBD, SRC-1 peptide. inhibition, % at 25.6 µM. 1.3% of 86,000 active. TR-FRET ER-beta LBD / SRC1-Cy5 peptide binding; receptor agonist-loaded with 1 µM estradiol;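 active = compounds whose percent inhibition of the receptor-coactivator binding signal exceeds about 50% in the single-dose screen, limit read from the data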
ERa coact pot = enhancers of ERα–SRC-1 coactivator binding, primary screen, biochemical, TR-FRET, ERα LBD, low estradiol. coactivator binding (% of control), % at 25.6 µM. TR-FRET ERalpha-LBD/SRC-Cy5 coactivator binding, 2 h; 100 = basal binding, no effect. 1.3% of 86,000 active. Estrogen receptor (Homo sapiens), P03372. AID 639, 2007; in the data active = activity above about 200%;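 also: binding measured in presence of low estradiol as agonist stimulus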
FAK inh confirm = FAK kinase inhibitors, retest, confirmation, biochemical. AID 794, 2007. shares compounds with FAK blocker. 28% of 750 active. inhibition, % at 7 µM. FAK kinase biochemical inhibition assay
A number is an active result; 0 = inactive; - = no result given; [ ] = another dose, or the depositor's remark. Compounds with a hit are over-represented: about 4% of the library has one in this group of screens. Rule as the data show it, unless noted: active = inhibition above about 19%; inactive = the rest.

SMILES	ERa SRC1 inh	Smad3 inh	HIV Rev-RRE inh	FAK blocker	ERb SRC1 inh	ERa coact pot	FAK inh confirm
CC(C)Cn1c(N)c(C(=O)CSc2nc3ccccc3n2C)c(=O)n(C)c1=O	-	-	0	0	-	-	-
O=C1SC(SCc2ccccc2)=N/C1=C\c1ccco1	0	0	0	0	0	0	-
Cc1ccc(-c2c(C#N)c(N)n3c(nc4ccccc43)c2C#N)cc1	-	-	0	23.6	-	-	0
COc1cc(C2Nc3ccc4ncccc4c3C3=C2C(=O)CC(C)(C)C3)cc(OC)c1O (stereo not given)	0	0	0	46.9	0	0	34.2
N#Cc1cccc(NC(=O)c2ccccc2C(=O)O)c1	0	0	0	21.6	0	0	0
Cc1cccc(C)c1NC(=O)CSc1nnc(-c2ccco2)c(-c2ccco2)n1	84[fluorescence artefact?]	0	0	35	83[fluorescence artefact?]	0	0
Nc1ccc2c(c1)C(=O)C(=O)c1ccccc1-2	0	73.5[fluorescence artefact?]	0	57.2	0	0	57.8
CN1CCC[C@H]1c1cccnc1.O=C(O)c1ccccc1O.O=C([OH2+])c1ccccc1O.O=C([OH2+])c1ccccc1O.O=C([OH2+])c1ccccc1O.[Mn]	-	0	-	-	-	-	-
CCOC(=O)c1c(C)[nH]c(O)c1C=Nc1ccccc1	-	-	0	34.0	-	-	0
COc1ccc(S(=O)(=O)Nc2nc3ccccc3s2)cc1OC	0	0	0	0	0	0	-
Cc1cc(C(=O)CSC(=S)SC(C)(C)C)ccc1Cl	-	0	-	-	-	-	-
Cc1ccc(OC(=O)c2ccccc2P(=O)(O)O)cc1	0	0	0	50	0	0	44
CCCCC(=O)Nc1ccc2c(c1)oc1ccccc12	0	0	0	0	0	0	-
Cc1ccc2nc(-c3ccc(NC(=O)CSc4ccccc4)cc3)[nH]c2c1	-	-	0	31.7	-	-	0
O=C(NCNC(=O)c1ccccc1)c1ccccc1	0	0	0	0	0	0	-
O=C(Nc1cccc(-c2nc3ccccc3[nH]2)c1)c1cccc(NC(=O)c2ccco2)c1	70.0[fluorescence artefact?]	0	0	71.0	68.5[fluorescence artefact?]	0	61.7
COc1ccc(CCNC(=O)c2ccc(NS(=O)(=O)c3c(C)noc3C)cc2)cc1OC	-	-	0	0	-	-	-
N#C[C@H](C(=O)O)C(c1c(Cl)cccc1Cl)[C@H](C#N)C(=O)O	-	0	-	-	-	-	-
Cc1ccc(NC(=O)CSc2nnc(-c3ccco3)c(-c3ccco3)n2)cc1	81[fluorescence artefact?]	0	0	19	74[fluorescence artefact?]	0	0
O=C(Oc1ccccc1Cl)c1ccccc1P(=O)(O)O	0	0	0	72	0	0	68
CN1/C(=C/C2CC(=O)NC2=O)C(C)(C)c2ccccc21 (stereo not given)	0	0	0	0	0	0	-
CCOC(=O)c1cccc(NS(=O)(=O)c2ccc(NC(C)=O)cc2)c1	0	0	0	0	0	0	-
CCOC(=O)c1c(N)sc2c(O)c(Br)ccc12	0	0	0	19	0	0	0
CCOC(=O)c1cccc(NS(=O)(=O)c2c(C)[nH]c(=O)[nH]c2=O)c1	0	0	0	21	0	0	0
Cn1c2ccccc2c(=O)n2c(=O)c3ccccc3cc12	0	0	0	31.1	0	0	47.1
SMILES	ERa SRC1 inh	Smad3 inh	HIV Rev-RRE inh	FAK blocker	ERb SRC1 inh	ERa coact pot	FAK inh confirm
CN1C(=O)NC(c2ccccc2)C2=C1CN(c1ccc3ccccc3c1)C2=O (stereo not given)	-	-	0	0	-	-	-
CCCCCCCC(=O)NC(Nc1ccc(S(N)(=O)=O)cc1)C(Cl)(Cl)Cl (stereo not given)	-	-	0	0	-	-	-
CCOC(=O)/C(C#N)=C1/SC(CC)C(=O)N1c1ccc(Br)cc1 (stereo not given)	0	0	0	0	0	0	-
O=C1[C@H]2[C@@H]3c4ccccc4[C@H]([C@H]2C(=O)N1c1ccc(OCc2ccccc2)cc1)[n+]1ccccc13	-	0	-	-	-	-	-
Cc1ccc2c(CC(=O)OCc3cc(=O)n4c(n3)sc3ccccc34)coc2c1	-	-	0	22.6	-	-	0
Cc1ccc(C2NC(=O)NC3=C2CCc2ccccc23)cc1 (stereo not given)	0	0	0	19	0	0	0
O=C(c1ccc(S(=O)(=O)Nc2ccc(F)cc2)cc1)N1CCN(C(=O)c2ccco2)CC1	0	0	0	27	0	0	0
CC1(C)CC(=O)C2=C(C1)OC(N)=C(C#N)C2c1ccccc1 (stereo not given)	0	0	0	0	0	0	-
Nc1nc(-c2ccccc2)c(-c2ccccc2)c(-c2nc(N)nc(-c3ccccc3)c2-c2ccccc2)n1	-	0	-	-	-	-	-
CCN(CC(=O)NC1CCCCCC1)S(=O)(=O)c1ccccc1	0	0	0	0	0	0	-
Cn1c(SCc2ccon2)nc2ccccc2c1=O	0	0	0	23	0	0	0
O=c1cc(CSc2nnc(-c3cccs3)n2Cc2ccccc2)nc2sc3ccccc3n12	75[fluorescence artefact?]	0	0	31	65	0	0
CN1c2ccccc2C(C)(C)C12C=Nc1c(ccc3ccccc13)O2 (stereo not given)	0	0	0	32.2	0	0	0
Cc1nc2ccc(Cl)cc2nc(C)/c1=N\O	0	0	0	0	0	0	-
CCOc1cc(CNc2ccc(O)cc2)ccc1OCc1ccc(Cl)cc1Cl	-	-	0	31.6	-	-	0
CSc1nnc(Cc2sc(-c3ccccc3)nc2-c2ccccc2)o1	0	0	0	0	0	0	-
COc1ccc(C(=O)NC(C)(C)C)cc1S(=O)(=O)N1CCCC1	-	-	0	0	-	-	-
CC(=O)CSc1nc(C(F)(F)F)cc(=O)n1-c1ccccc1	-	-	0	56.2	-	-	0
COc1ccc(NC(=O)CSc2nnc(-c3ccccc3)n2N)cc1	0	0	0	0	0	0	-
CCCCc1cc(=O)oc2cc(C)c(CN3CCCC3)c(O)c12	0	0	0	21	0	0	0
CCCCCCCc1nc2c(=O)n(C)c3ccccc3c2o1	0	0	0	0	0	0	-
CCNc1nc(N)c(C(=O)c2ccc(Cl)s2)s1	0	0	0	19.3	0	0	0
O=C(Oc1ccccc1)c1c(Cl)cccc1P(=O)(O)O	0	0	0	76	0	0	58
Brc1ccc2ncnc(Nc3ccc(N4CCOCC4)cc3)c2c1	59.3[fluorescence artefact?]	0	0	20.5	82.5[fluorescence artefact?]	0	0
CCc1nc(SCCO)c2oc3ccccc3c2n1	0	0	0	0	0	0	-
N#Cc1c(NCCCO)nc(-c2ccco2)c2c1CCCC2	0	0	0	0	0	0	-
Cc1ccc(C)c(-c2nn(-c3cc(N4CCN(CCO)CC4)ccc3[N+](=O)[O-])c(=O)c3ccccc23)c1	-	-	0	0	-	-	-
COC(=O)C1=C(C)NC(C)=C(C(=O)OC)C1c1ccccc1OCc1c(C)no[n+]1[O-]	0	0	0	0	0	0	-

Screens: PubChem BioAssay, several laboratories
